Sampled rows, rich in hits. Any-hit rate of the full collection: about 2.9%.
SENP1 FRET inh = SENP1 (human) catalytic domain inhibition; Q9P0U3; recombinant SENP1 catalytic domain, CyPet-SUMO1-YPet FRET cleavage; inhibition, % at 10 µM; 0.21% of 360,000 active;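 active = inhibition at least 30% at 10 µM, raw YFP signal under a set limit, fluorescence ratio 0.5 to 1.5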;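 note: 0% = enzyme with DMSO and 100% = no enzyme wells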
Target sequence (Q9P0U3 419-644 limits assumed): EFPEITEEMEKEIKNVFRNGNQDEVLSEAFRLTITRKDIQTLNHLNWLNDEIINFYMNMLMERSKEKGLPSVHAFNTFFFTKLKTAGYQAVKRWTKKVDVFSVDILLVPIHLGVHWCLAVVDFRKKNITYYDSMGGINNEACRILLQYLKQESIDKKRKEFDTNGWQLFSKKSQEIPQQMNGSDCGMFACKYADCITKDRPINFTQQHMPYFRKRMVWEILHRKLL
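system = hSENP1 catalytic domain, recombinant | reagent = SFCypet-SUMO1-SFYpet substrate at 25 nM | doses = one dose per compound, 10 µM, 0.5% DMSO | incubation = enzyme reaction for 50 min at room temperature, dark | measured by = FRET, CFP and YFP emission | controls = no-enzyme low, enzyme-DMSO high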
HSP90 inh = blocks HSP90-mediated luciferase refolding in reticulocyte lysate. Rabbit reticulocyte lysate, luciferase refolding luminescence, 3 h. inhibition, % at 5.6 µM. 0.91% of 290,000 active. AID 1789;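 active = inhibition above the screen-wide mean plus 3 SD, computed separately per campaign, cut at about 16% in these data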;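 note: 0% = DMSO wells and 100% = 60 µM geldanamycin wells; inhibitors lower the luminescence because luciferase stays unfolded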
SENP6 block = inhibitors of human SENP6 protease. AID 2599. Q9GZR1. inhibition, % at 10 µM. 1.8% of 330,000 active. Recombinant SENP6 catalytic domain, aminoluciferin luminescence;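 active = inhibition above about 50% at the single tested dose, limit read from the data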;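 note: plate controls were DMSO wells with enzyme for no effect and DMSO wells lacking enzyme for full effect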
SENP7 block = blocks the human protease SENP7; AID 434973; inhibition, % at 5 µM; Q9BQF6; recombinant SENP7, Z-RLRGG-aminoluciferin luminescence, 40 min; 1.5% of 330,000 active;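 active = inhibition above about 50% at the single test dose, limit read from the data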;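 note: plate controls were DMSO with enzyme for no effect and no enzyme buffer wells for full effect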
SENP8 block-1 = blocks the human protease SENP8 | Q96LD8 | purified SENP8, Z-RLRGG-aminoluciferin cleavage, luminescence | 1.2% of 330,000 active | inhibition, % at 10 µM; in the data active = inhibition above about 50%
Target sequence (Q96LD8 whole entry, looked up): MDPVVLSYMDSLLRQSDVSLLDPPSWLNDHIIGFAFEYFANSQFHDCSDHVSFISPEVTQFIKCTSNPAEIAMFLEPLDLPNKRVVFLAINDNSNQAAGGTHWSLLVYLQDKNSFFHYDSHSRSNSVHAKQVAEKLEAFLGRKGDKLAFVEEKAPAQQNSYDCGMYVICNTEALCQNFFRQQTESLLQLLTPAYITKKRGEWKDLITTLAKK
SENP8 block-2 = inhibitors of human SENP8 protease. Q96LD8. recombinant SENP8, Nedd8 substrate fluorescence. inhibition, % at 20 µM. 0.64% of 360,000 active. AID 602440; in the data active = inhibition mostly above about 40%, no sharp cut-off; inactive = mostly below about 27%
SENP1 inh conf = confirmation of human SENP1 SUMO protease inhibitors; shares compounds with SENP1 FRET inh; recombinant SENP1, CyPet-SUMO1-YPet FRET cleavage; inhibition, % at 10 µM; 34% of 520 active; AID 651678; in the data active = inhibition mostly above about 35%, no sharp cut-off; inactive = mostly below about 32%;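 note: 0% = enzyme with DMSO and 100% = no enzyme control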
SENP1 kinetic = confirmation of human SENP1 SUMO protease inhibitors, kinetic; shares compounds with SENP1 FRET inh; recombinant SENP1, CyPet-SUMO1-YPet FRET kinetic cleavage; inhibition, % at 10 µM; 26% of 520 active; AID 651690; in the data active = inhibition mostly above about 32%, no sharp cut-off; inactive = mostly below about 29%;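 note: 0% = DMSO with enzyme and 100% = no enzyme substrate only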
Starred values were filed as active, the others as inactive; nt = no result given.

SMILES	SENP1 FRET inh	HSP90 inh	SENP6 block	SENP7 block	SENP8 block-1	SENP8 block-2	SENP1 inh conf	SENP1 kinetic
Cc1ccc(C(=O)C[n+]2cccc3ccccc32)cc1	30*	0	-10	-1	-4	-71	14	16
Brc1ccc(NC2=Nc3ccccc3CC2)cc1	0	0	-19	45	34	0	nt	nt
O=C(COC(=O)c1ccc(Cl)nc1)NNC(=O)c1ccc(Br)cc1	-1	nt	-8	-13	-7	-7	nt	nt
CC(C)c1ccc2nc3sc(C(=O)N4CCc5ccccc5C4)c(N)c3cc2c1	61*	4	14	4	5	-66	81*	51*
CCN(CC)CCCNc1nc2ccccc2[nH]1	-3	1	-6	16	-10	28	nt	nt
CCC(N=c1cc(-c2ccc(OC)c(OC)c2)oc2ccc(C)cc12)C(=O)O (stereo not drawn)	-45	-2	7	-2	-4	-409	nt	nt
CCCCNc1c(-c2cccnc2)nc2nc(C)cc(C)n12	36*	nt	nt	nt	nt	-26	19	15
O=C(C[n+]1cccc2ccccc21)c1ccc(Br)cc1	57*	1	-4	3	-4	-44	5	11
COc1cc([C@H]2c3c(cc(OC)c(O)c3OC)C[C@@H](CO)[C@@H]2CO[C@@H]2O[C@H](CO)[C@@H](O)[C@H](O)[C@H]2O)cc(OC)c1O	40*	nt	-10	7	-8	-3	33*	22
Clc1ccc(-c2ccc(C=Nc3ccc(N4CCOCC4)cc3)o2)c(Cl)c1	32*	3	-2	5	-4	4	-2	3
Fc1ccc(Cn2ccc(-c3cnc(-c4ccccc4)s3)n2)cc1	1	-3	12	21	-8	-491	nt	nt
CCCCn1c(N)c(N(CCC(C)C)C(=O)c2ccc(N3CCCC3=O)cc2)c(=O)[nH]c1=O	-11	nt	-25	3	-2	-32	nt	nt
N/C(Cc1ccc(Cl)cc1Cl)=N\OC(=O)c1ccccc1	2	-2	-5	-2	-4	10	nt	nt
COc1nc(Nc2ccc(OC)c(Cl)c2)nc(OC)n1	1	2	-16	-1	-10	20	nt	nt
Cn1ncc(N=Cc2ccccc2O)c1C(=O)Nc1ccccc1	37*	-3	-8	-7	-4	9	18	28
NC1=NC(=O)C(CC(=O)c2ccc(Cl)cc2)S1 (stereo not drawn)	0	0	1	9	-2	6	nt	nt
Cc1cc(C)n2c(NC3CCCC3)c(-c3cccnc3)nc2n1	32*	nt	nt	nt	nt	-28	20	10
Cc1cc(C)n2c(Nc3c(C)cccc3C)c(-c3cccnc3)nc2n1	64*	nt	nt	nt	nt	-43	39*	27
O=c1c2ccccc2nc(/C=C/c2cc(Br)ccc2O)n1CCO	76*	nt	-29	5	0	-25	84*	45*
Cc1ccc(-n2nc3c(c2NC(=O)C(C)(C)C)CS(=O)(=O)C3)cc1	0	1	2	3	7	6	nt	nt
Cn1c(=O)oc2cc(S(=O)(=O)Nc3cccc4c3CCCC4)ccc21	33*	2	-5	0	-6	17	13	17
O=C(NCCc1ccccc1)c1cccc(NC(=O)C2CCCC2)c1	1	nt	nt	nt	nt	10	nt	nt
COc1ccccc1CN(C)C(=O)c1cc(S(=O)(=O)N2CCCCCC2)ccc1OC	1	nt	nt	nt	nt	24	nt	nt
Cc1nc(-c2cccc(NC(=O)c3cc4cc(Br)ccc4oc3=O)c2)cs1	38*	-2	0	4	9	16	-9	-6
Cc1cc2c(cc1C)-c1nnnn1C(N1CCCC1)C(=O)N2 (stereo not drawn)	1	nt	nt	nt	nt	18	nt	nt
C/C(=N\NC(=O)c1ccc(O)cc1)c1ccc2c(c1)Nc1ccccc1S2	70*	5	2	-8	-5	2	86*	56*
